Source: PubChem BioAssay (Johns Hopkins Ion Channel Center)
An excerpt weighted towards active compounds, which were near 3.5% of everything screened.
MrgX1 allo act: human MrgX1 positive allosteric modulation, primary screen; Q96LB2; MrgX1-HEK293, Fluo-4 calcium flux, FDSS; hits give high values; B-score at 10 µM; 310,000 tested, 0.63% active; AID 588675;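 active = plate-corrected calcium response at least 3 library SD above typical, normal starting fluorescence, not activating the receptor alone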;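 also: compound read alongside a low EC10 to EC30 dose of BAM8-22 agonist; peak minus trough fluorescence over baseline measured at the second addition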
Target sequence (Q96LB2 whole entry, looked up): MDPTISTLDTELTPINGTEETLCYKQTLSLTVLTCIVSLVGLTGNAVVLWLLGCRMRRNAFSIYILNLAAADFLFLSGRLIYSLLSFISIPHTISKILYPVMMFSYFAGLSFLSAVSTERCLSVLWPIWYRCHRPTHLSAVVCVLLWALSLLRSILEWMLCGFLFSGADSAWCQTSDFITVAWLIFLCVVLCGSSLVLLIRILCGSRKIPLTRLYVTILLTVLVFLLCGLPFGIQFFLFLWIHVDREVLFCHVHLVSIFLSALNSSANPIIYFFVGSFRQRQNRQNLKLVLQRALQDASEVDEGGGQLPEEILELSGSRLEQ
MrgX1 agonist: activates human MrgX1 receptor signaling; MrgX1-HEK293 cells, Fluo-4 calcium fluorescence, agonist mode; hits give high values; B-score at 10 µM; 310,000 tested, 0.44% active;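 active = calcium response B-score plate-corrected fluorescence ratio at least 3 library SD, with starting fluorescence B-score inside 5 SD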
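Test system: HEK293 cells stably expressing human MrgX1 receptor; Input: fifteen thousand cells per well; Dosing: compound delivered in addition one of three; Schedule: overnight seeding, then 1 h dark dye loading; Technique: Fluo-4 NW calcium fluorescence; Measure: B-scored fluorescence response ratio; Controls: positive and negative controls per plate.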
MrgX1 antagonist: human MrgX1 receptor antagonism, primary screen; Q96LB2; MRGX1-HEK293 calcium flux, Fluo-4, BAM8-22 antagonism; hits give low values; B-score at 10 µM; 310,000 tested, 1.3% active; AID 588676;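 active = calcium-response B-score plate-corrected more than 3 library SD below zero, starting fluorescence within 5 deviations, no agonist response on first addition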;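 also: peak minus trough fluorescence over baseline after final BAM8-22 challenge near maximal dose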
RGS4 pot: potentiators or activators of RGS4 | B-score at 10 µM | AID 463111 | HEK293 M3R/inducible RGS4, carbachol calcium flux Fluo4; hits give low values | 310,000 tested, 0.92% active;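 active = B-score of the integrated calcium signal more than 4 SD below the library mean, with starting fluorescence not abnormally high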;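 also: negative B-score means reduced calcium response which marks RGS4 activation or potentiation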
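test system = HEK293 cells with stable M3R and inducible RGS4 | schedule = recording 10 s baseline at 1 Hz, 100 s post-agonist | technique = Fluo4-AM (2 µM) calcium-flux fluorescence, kinetic read | measure = Agonist-evoked peak-minus-minimum fluorescence over baseline, integrated ratio, B score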
RGS4 inh: inhibitors of human RGS4; P49798; HEK293 M3R/RGS4 inducible, Fluo-4 calcium flux; hits give high values; triggered by carbachol at its EC20; B-score at 10 µM; 310,000 tested, 0.45% active; AID 463165;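 active = B-score, a plate-corrected calcium signal, over three deviations above library mean, with baseline fluorescence within five deviations of library mean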;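 also: RGS4 expression induced by doxycycline in cells with stable M3 receptor; B-score is computed from the integrated fluorescence ratio over baseline after carbachol; higher B-score means a larger calcium signal and so more RGS4 inhibition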
Target sequence (P49798 whole entry, looked up): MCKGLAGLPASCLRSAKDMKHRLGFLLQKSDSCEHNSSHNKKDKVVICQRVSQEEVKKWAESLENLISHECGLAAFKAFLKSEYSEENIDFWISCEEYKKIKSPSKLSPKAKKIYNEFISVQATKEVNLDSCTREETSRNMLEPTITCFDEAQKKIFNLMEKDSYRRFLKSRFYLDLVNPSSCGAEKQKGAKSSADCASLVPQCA
RGS4 act valid: confirmation of RGS4 activators; shares compounds with RGS4 pot; HEK293 M3R/RGS4 inducible, carbachol calcium flux Fluo4; inhibition, % at 10 µM; 1,100 tested, 89% active;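 active = inhibition above 3 SD of the buffer control wells, cut at about 41% in these data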;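 also: signal is the integrated peak-minus-minimum Fluo4 fluorescence over baseline ratio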
M3R Ca counter: counter-screen for RGS4 activators: effect in non-induced cells; HEK293 M3R non-induced RGS4, Fluo4 calcium flux; after carbachol challenge at its EC90; inhibition, % at 10 µM; shares compounds with RGS4 pot; 1,100 tested, 82% active;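 active = inhibition exceeding 3 SD of buffer-only control wells, cut at about 26% in these data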;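 also: percent drop in integrated peak-minus-baseline over baseline Fluo4 ratio after carbachol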
MrgX1 antag conf: confirmation of human MrgX1 receptor antagonists | shares compounds with MrgX1 antagonist | MrgX1-HEK293, BAM8-22 calcium flux, Fluo-4; hits give low values | remaining BAM8-22 calcium response % of control (hits give low values), % at 10 µM | 2,300 tested, 19% active;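 active = remaining agonist calcium response no higher than 100% minus 3 SD of agonist-only control wells, with starting fluorescence near control levels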;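 also: agonist BAM8-22 given at a near maximal EC90 to ECmax level; peak minus minimum fluorescence divided by baseline after agonist addition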
HEK293 Ca flux: activity in parental HEK293 cells lacking MrgX1; shares compounds with MrgX1 antagonist; Fluo-4 calcium fluorescence, FDSS; fluorescence ratio F(max-min)/F0 at 10 µM; 4,000 tested, 2% active; AID 624111;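 active = duplicate-averaged calcium fluorescence ratio at least three times the standard deviation of buffer wells, a nonspecific response in parental cells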
HEK293 Ca counter: MrgX1 allosteric activator counter-screen hit in parental HEK293 cells. 4,000 tested, 0.4% active. shares compounds with MrgX1 antagonist. parental HEK293 calcium flux, Fluo-4 fluorescence ratio; hits give high values. fluorescence ratio F(max-min)/F0 at 10 µM;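 active = calcium fluorescence ratio, averaged over duplicates, at least 3 SD of the buffer-well ratio, meaning a nonspecific response in receptor-free cells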;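 also: untransfected parental HEK293 lacking MrgX1 used as counterscreen for MrgX1 allosteric activators; fluorescence change taken during the second addition on a kinetic imager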
HEK293 Ca cntr2: activity in parental HEK293 cells lacking MrgX1 receptor; shares compounds with MrgX1 antagonist; 4,000 tested, 8.7% active; fluorescence ratio F(max-min)/F0 at 10 µM; Fluo-4 calcium fluorescence (FDSS); hits give high values;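 active = calcium fluorescence ratio at least three times the spread of buffer wells, meaning a non-specific response in parental cells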
Of the large screens only hits and unclear results are named; the others gave an inactive call (follow-up assays come after a bar, where shown).

CC(C)CC(COCc1ccc(F)cc1)N1CCN(C(=O)c2cccc(C(F)(F)F)c2)CCC1=O (centres undefined)	none
CCCCCCCCC(=O)NCCOc1ccc(OC)cc1	none
CSc1nc(SCC(=O)NCc2ccco2)c2c3c(sc2n1)CN(C)CC3	none
CCOC(=O)c1ccc(CNCc2ccccc2)cc1	RGS4 pot -12 | RGS4 act valid 87 | M3R Ca counter 29
CCOC(=O)Cn1c(C(C)=O)nc2ccccc21	none
Cc1nn(-c2ccccc2)c(C)c1NC(=O)COC(=O)c1cccc(OC(F)F)c1	RGS4 pot -8.4 | RGS4 act valid inactive | M3R Ca counter inactive
CC(=O)Oc1c(S(=O)(=O)c2ccc(C)cc2)c(C)nn1C(C)(C)C	none
Cc1cc(S(=O)(=O)NCCC2=CCCCC2)ccc1Br	RGS4 pot -9.55 | RGS4 act valid 92.0 | M3R Ca counter 83.3
O=C(CC1CCS(=O)(=O)C1)NC1CCCCC1 (centres undefined)	RGS4 pot -9.3 | RGS4 act valid inactive | M3R Ca counter inactive
COc1ccc(C(=O)c2sc3nc(C)cc(-c4cccs4)c3c2N)cc1OC	RGS4 pot -8.7 | RGS4 act valid 83 | M3R Ca counter 71
CN1CCN(C(=O)N2c3ccccc3C=Cc3ccccc32)CC1	RGS4 pot -9.7 | RGS4 act valid 94 | M3R Ca counter 69
N#C/C(=C/c1ccccc1)C(=O)NCc1ccccc1	none
CC(C)OCCCNC(=O)C1CCC(CNS(=O)(=O)c2cccc3nsnc23)CC1 (centres undefined)	none
CC(C)C(O)(C#CCN1CCCCCC1)c1ccccc1 (centres undefined)	RGS4 pot -11 | RGS4 act valid 94 | M3R Ca counter 87
CC(C)C(O)(CC#CCN1CCCC1)c1ccccc1 (centres undefined)	RGS4 pot -9.2 | RGS4 act valid 92 | M3R Ca counter 44
Oc1ccccc1CNc1cnc2ccccc2c1	none
CC(=O)Nc1ccccc1-c1nc2ccc(C(=O)N3CCN(c4cccc(C)c4)C(C)C3)cc2[nH]c1=O (centres undefined)	none
Cc1cccc(C)c1N/C=C/c1onc(C)c1[N+](=O)[O-]	none
c1ccc(Cn2c3ccccc3c3nnc(SCCN4CCCCC4)nc32)cc1	RGS4 pot -10.8 | RGS4 act valid 93.0 | M3R Ca counter 90.3
COc1cc(/C=C2\C(=O)ON=C2c2ccccc2)cc(OC)c1OC	none
CCn1nnc2cc(C(=O)Nc3cc(S(C)(=O)=O)ccc3Cl)ccc21	none
Cc1ccc(C)c(-n2c3nc(=O)n(C)c(=O)c-3cc3ccccc32)c1	RGS4 pot -12 | RGS4 act valid inactive | M3R Ca counter inactive
CC1CCCC(NC(=O)CCS(=O)(=O)c2cc3c(cc2Cl)NC(=O)CO3)C1C (centres undefined)	none
CCN1/C(=C/C=C/C=C/c2sc3ccccc3[n+]2CC)Sc2ccccc21	none
COc1cc(-c2nnn(CC(=O)NC3CCS(=O)(=O)C3)n2)ccc1OCc1ccccc1 (centres undefined)	none
CNc1nc(C)c([N+](=O)[O-])c(Nc2ccc(OC)cc2)n1	none
Cc1ccc(C)c(/C=N/n2cc(-c3ccccc3)[nH]c2=S)c1	none
CC(C)CN(C(=O)CN1CCN(c2ccccc2F)CC1)c1c(N)n(CC(C)C)c(=O)[nH]c1=O	none
COc1ccc(C2=NC(C)(C)Cc3cc(OC)c(OC)cc32)cc1	none
O=S(=O)(NCc1csc(-c2cccs2)n1)c1cccs1	RGS4 pot -8 | RGS4 act valid inactive | M3R Ca counter inactive
OCC1(CCc2ccccc2)CCN(C/C=C/c2ccccc2)CC1	none
CCOC(=O)c1ccc(NC(=S)N2CCSC2c2ccc(Cl)cc2)cc1 (centres undefined)	MrgX1 antagonist -6.3, RGS4 pot -8.8 | RGS4 act valid 94 | M3R Ca counter 91 | MrgX1 antag conf 58% | HEK293 Ca flux inactive | HEK293 Ca counter 49 | HEK293 Ca cntr2 inactive
CCOC(=O)N1CCC(N2CCCC(C(=O)c3cc(C)c(OC)c(C)c3)C2)CC1 (centres undefined)	RGS4 pot -8.1 | RGS4 act valid 79 | M3R Ca counter 35
Cc1cc2oc(=O)c(CC(=O)NCCCN(C)C)c(C)c2c2occ(C(C)(C)C)c12	RGS4 pot -7.9 | RGS4 act valid 90 | M3R Ca counter 51
O=C1Nc2ccc(Br)cc2C1=C1CCCCC1	RGS4 pot -8.7 | RGS4 act valid 36 | M3R Ca counter inactive
c1ccc2nc3c(nc2c1)OCC1CCCCN31 (centres undefined)	RGS4 pot -7.6 | RGS4 act valid 72 | M3R Ca counter 84
Cc1ccc(-c2onc(C)c2C)cc1S(=O)(=O)N1CCOc2ccccc21	RGS4 pot -8.1 | RGS4 act valid 73 | M3R Ca counter 84
CC(=O)Nc1ccc(S(=O)(=O)NCc2nnnn2-c2ccc(Cl)cc2)cc1	none
CC(Oc1cccc2cccnc12)C(=O)N/N=C/c1ccc2c(c1)OCO2 (centres undefined)	RGS4 pot -13 | RGS4 act valid inactive | M3R Ca counter inactive
O=[N+]([O-])c1ccc(Cl)c(S(=O)(=O)Nc2ccc(-c3ccc(N4CCOCC4)nn3)cc2)c1	none
COc1cccc(OCCCCN2CCCCC2)c1	none
O=C(Nc1ccccc1)/C(=C/c1ccccc1)c1ccccc1	none
CC1CCN(CCCCOc2ccc(C(C)(C)C)cc2)CC1	RGS4 pot -9.6 | RGS4 act valid 93 | M3R Ca counter 60
CN(CC/C=C1/c2ccccc2CSc2ccccc21)CCCO	RGS4 pot -9.5 | RGS4 act valid 91 | M3R Ca counter 65
O=C(Nc1cccc(F)c1)Nc1ccnn1C1CCN(C(=O)CCN2CCCO2)CC1	none
